Assay outcomes as filed in PubChem.
MrgX1 allo act: positive allosteric modulators of MrgX1, primary screen, HEK293 cells, Fluo-4 calcium flux; 310,000 tested, 0.63% active; B-score at 10 µM; AID 588675, 2011; FDSS; active compounds read high; Mas-related G-protein coupled receptor member X1 (Homo sapiens), Q96LB2;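 active = plate-corrected calcium response at least 3 library SD above typical, normal starting fluorescence, not activating the receptor alone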;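 also: compound read alongside a low EC10 to EC30 dose of BAM8-22 agonist; peak minus trough fluorescence over baseline measured at the second addition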
Target sequence (Q96LB2 whole entry, looked up): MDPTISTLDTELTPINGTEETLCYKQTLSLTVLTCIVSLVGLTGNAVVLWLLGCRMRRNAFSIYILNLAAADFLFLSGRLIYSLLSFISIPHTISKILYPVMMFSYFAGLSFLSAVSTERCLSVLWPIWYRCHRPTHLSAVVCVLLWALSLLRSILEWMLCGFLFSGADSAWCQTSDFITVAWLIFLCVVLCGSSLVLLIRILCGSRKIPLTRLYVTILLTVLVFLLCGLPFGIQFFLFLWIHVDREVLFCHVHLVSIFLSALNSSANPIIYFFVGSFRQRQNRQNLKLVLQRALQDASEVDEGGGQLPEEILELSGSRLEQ
RGS4 act: RGS4 potentiators or activators, primary screen, cell-based, HEK293 M3R inducible RGS4, calcium flux | carbachol calcium flux Fluo4; active compounds read low | B-score at 10 µM | 310,000 tested, 0.92% active;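 active = B-score of the integrated calcium signal more than 4 SD below the library mean, with starting fluorescence not abnormally high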;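 also: negative B-score means reduced calcium response which marks RGS4 activation or potentiation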
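System – HEK293 FlpIn-TREx cells, stable M3R, doxycycline-inducible RGS4 · Reagent – ECmax carbachol challenge · Times – compound preincubation 20 min at room temperature before agonist · Technique – Fluo4 fluorescence kinetic imaging of calcium · Measure – B score of integrated Fluo4 ratio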
MrgX1 agonist: agonists of human MrgX1 receptor, primary screen, HEK293 cells, Fluo-4 calcium flux; Mas-related G-protein coupled receptor member X1 (Homo sapiens), Q96LB2; Fluo-4 calcium fluorescence, agonist mode; active compounds read high; B-score at 10 µM; 310,000 tested, 0.44% active; AID 588627, 2011;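 active = calcium response B-score plate-corrected fluorescence ratio at least 3 library SD, with starting fluorescence B-score inside 5 SD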
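Assay system: MrgX1-expressing HEK293 cells / Amount: fifteen thousand cells per well / Doses: test compound in the initial addition of three / Timing: cells plated overnight, dye loaded 0.5 h 37 °C, 0.5 h room temperature / Technique: kinetic calcium dye fluorescence, Fluo-4 NW / Control set: positive and negative controls per plate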
Hep lipid drop: inhibitors of hepatocyte lipid droplet formation, primary screen, imaging, high-throughput imaging, BODIPY stain. AML12 mouse hepatocytes, oleate lipid droplets. inhibition, % at 6.5 µM. 240,000 tested, 0.4% active. AID 1656, 2009;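 active = lipid droplet intensity inhibited by at least 50%, with more than 500 cells counted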
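Assay system: AML12 mouse liver cells | Compound: 6.5 µM single-point dosing | Schedule: Overnight exposure | Technique: Fluorescence imaging, 20x objective, two fields per well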
RGS4 inh: RGS4 inhibitors, primary screen, cell-based, HEK293 M3R inducible RGS4, calcium flux. Regulator of G-protein signaling 4 (Homo sapiens), P49798. Fluo-4 calcium flux; active compounds read high; triggered by carbachol at its EC20. B-score at 10 µM. 310,000 tested, 0.45% active. AID 463165, 2010;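 active = B-score, a plate-corrected calcium signal, over three deviations above library mean, with baseline fluorescence within five deviations of library mean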;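 also: RGS4 expression induced by doxycycline in cells with stable M3 receptor; B-score is computed from the integrated fluorescence ratio over baseline after carbachol; higher B-score means a larger calcium signal and so more RGS4 inhibition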
Target sequence (P49798 whole entry, looked up): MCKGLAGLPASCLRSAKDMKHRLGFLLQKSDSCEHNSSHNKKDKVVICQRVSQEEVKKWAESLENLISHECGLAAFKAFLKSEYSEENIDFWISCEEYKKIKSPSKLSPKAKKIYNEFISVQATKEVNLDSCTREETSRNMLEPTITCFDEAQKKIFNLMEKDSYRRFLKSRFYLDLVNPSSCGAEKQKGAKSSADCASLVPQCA
MrgX1 antag: antagonists of human MrgX1 receptor, primary screen, HEK293 cells, Fluo-4 calcium flux; BAM8-22 antagonism; active compounds read low; B-score at 10 µM; 310,000 tested, 1.3% active; AID 588676, 2011;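 active = calcium-response B-score plate-corrected more than 3 library SD below zero, starting fluorescence within 5 deviations, no agonist response on first addition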;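 also: peak minus trough fluorescence over baseline after final BAM8-22 challenge near maximal dose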
Each line names hits and unclear results; the compound was inactive in the other large screens. Only some compounds are listed: those with a hit (about 3.8% of all), similar ones and a draw of the others.

CN1[C@@H]2CC(OC(=O)[C@H](CO)c3ccccc3)C[C@H]1[C@@H]1O[C@@H]12 (some centres not stated)	RGS4 act -7.1
O=C(CN1CCC(C(=O)c2cccc(Cl)c2)CC1)Nc1ccc(C(=O)O)cc1	none
COc1ccc2[nH]c3c(NCCCOC(C)C)ncnc3c2c1	RGS4 act -7.4
CN1CCc2c(sc(NC(=O)c3ccc(S(=O)(=O)N4CCCC4)cc3)c2C(N)=O)C1	none
CCOC(=O)c1sc2nc(N3CCOCC3)c3c(c2c1N)CCCC3	none (no result: Hep lipid drop)
Cc1ccc(C(CC(=O)O)Nc2nc(N3CCOCC3)nc(N3CCOCC3)n2)cc1 (configuration not stated)	none
CC(C)CC(=O)NC1(C(F)(F)F)C(=O)Nc2c1c(=O)[nH]c(=O)n2Cc1ccco1 (configuration not stated)	none (no result: Hep lipid drop)
CCn1c(=O)c2cc(C(=O)NCCCOC)sc2c2ccccc21	none
O=C(/C=C/c1cccs1)NC(=S)NNC(=O)c1ccccc1O	MrgX1 agonist 63
CCCOc1cccc(-c2cc(-c3n[nH]c(=S)n3CC)c3ccccc3n2)c1	RGS4 act -8.5 (no result: Hep lipid drop)
Cc1ccc(/C=C2\Oc3c(ccc(O)c3CN3CCN(C)CC3)C2=O)cc1	RGS4 act -9.6
O=C(NC(Cc1ccccc1)C(=O)O)/C(=C/c1ccc(Br)cc1)NC(=O)c1ccc(Br)o1 (configuration not stated)	none
Nc1ccc(C(=O)C(=O)c2ccccc2)cc1	none (no result: Hep lipid drop)
CCOC(=O)c1ccc(NC(=O)Cn2ncc(Cl)c(Cl)c2=O)cc1	MrgX1 antag -5.2
CCCCCC(=O)N1CC2(CC(c3cccc(NC(=O)CC)c3)=NO2)C[C@H]1C(N)=O (some centres not stated)	none (no result: Hep lipid drop)
CN(C(=S)Nc1ccc(SC(F)F)cc1)C(c1ccccc1)c1ccccc1	RGS4 act -7.4
O=C(NCC1CCCN1S(=O)(=O)c1cccs1)c1c(F)cccc1F (configuration not stated)	none (no result: Hep lipid drop)
CN1CCN(c2ccccc2NC(=O)c2ccc(-c3cccc(Cl)c3)o2)CC1	RGS4 act -8.49
CCc1ccc2oc(C(=O)NCC(c3ccc(OC)cc3)N3CCCCC3)c(C)c2c1 (configuration not stated)	RGS4 act -8.1
COc1ccc(CCNC(=O)Cn2nnc(C(=O)Nc3cc(C)ccc3C)c2N)cc1OC	none
CCN(CC)CCNC(=O)c1ccc(NC(=O)/C=C/c2ccc3ccccc3n2)cc1	MrgX1 antag -8.5
CCCN1CCN(CCCNC(=O)Cn2nc(C)n3c(cc4cc(F)ccc43)c2=O)CC1	none
O=C(N=Nc1ccc(NOC(=O)c2ccccc2Br)cc1)c1ccccc1O	MrgX1 allo act 12
CCN(CC)C(=O)CCSc1nnc(-c2ccco2)o1	none
CSCCNC(=O)Nc1c(-c2c(Cl)cccc2Cl)noc1C	none
CC1(C)CC(=O)C(C(c2cc([N+](=O)[O-])ccc2Cl)C2C(=O)CC(C)(C)CC2=O)C(=O)C1	none (no result: Hep lipid drop)
CCCCN(CC)CCCNC(=O)C1CCN(c2ncnc3c2sc2cccc(F)c23)CC1	RGS4 act -7.1
CCOc1ccc(NC(=O)CN(C)C(=O)c2cc(-c3ccc(OC)cc3)nc3ccccc23)cc1OCC	RGS4 act -8 (no result: Hep lipid drop)
C=C1CCN([C@@H](CC(C)C)C(=O)Nc2nc3ccc(Cl)cc3s2)S(=O)(=O)c2ccccc21	none (no result: Hep lipid drop)
O=C(OCC(=O)N1CCN(c2ccccc2)CC1)c1ncc(Cl)c(Cl)c1Cl	none (no result: Hep lipid drop)
Cc1c(N=C(N)/N=C(\N)Nc2ccccc2)c(=O)n(-c2ccccc2)n1C	MrgX1 antag -4.58
CCNC(=S)NNC(=O)c1cccnc1	MrgX1 antag -5.3
COCCn1c(N)c(N(Cc2ccccc2)C(=O)c2ccc(-c3ccc(Cl)cc3)o2)c(=O)[nH]c1=O	none (no result: Hep lipid drop)
c1ccc2c(N3CCCCC3)nc(N3CCCC3)nc2c1	none
Cc1cc(C(=O)CSc2nncs2)c(C)n1-c1c(C)n(C)n(-c2ccccc2)c1=O	RGS4 act -9.4 (no result: Hep lipid drop)
Fc1ccc2[nH]c3c(N4CCN(C5CCCCC5)CC4)ncnc3c2c1	RGS4 act -7.6 (no result: Hep lipid drop)
CC1=C(Sc2nc3ccccc3[nH]2)C(=O)NC(C)(C)C1	none (no result: Hep lipid drop)
CS(=O)(=O)c1cccc(-c2nnc(NC(=O)C3=COCCO3)o2)c1	MrgX1 antag -4.9 (no result: Hep lipid drop)
C/C(=C/C#N)Nc1ccc(C)cc1	MrgX1 allo act 12
CCOC(=O)c1c(CN(C)C)n(-c2ccc(C)cc2)c2cc(Br)c(O)cc12	none
O=[N+]([O-])c1ccc(N/N=C/c2ccccc2O)cc1	MrgX1 antag -4.89
COc1ccc(NS(=O)(=O)c2cccc(C(=O)NCC(c3ccc(OC)cc3)N3CCOCC3)c2)cc1 (configuration not stated)	MrgX1 antag -4.7
COC(=O)c1c(NC(=O)c2ccco2)sc(C(=O)Nc2ccc(F)cc2)c1C	none (no result: Hep lipid drop)
CCNCCC(=O)N1c2ccccc2Sc2ccc(C(F)(F)F)cc21	RGS4 act -7.9, MrgX1 agonist 31
COC(=O)C1(C(C[N+](=O)[O-])c2ccco2)C(=O)NCC1c1ccccc1 (configuration not stated)	MrgX1 agonist 42
O=C1NN(c2ccc(F)cc2)C(=O)/C1=C/c1cccs1	MrgX1 agonist 29.7
COCc1cc(Sc2c(Cl)cccc2Cl)nc(-c2ccccc2)n1	MrgX1 allo act 9.3 (no result: Hep lipid drop)
C=C(CC1([C@@H](NP(=O)(c2ccccc2)c2ccccc2)[C@H]2C[C@@H]2CCCC)CC1)c1ccccc1	MrgX1 antag -4.8
CCOC(CCNC(=O)CCC(=O)Nc1ccc2nc(N3CCN(C)CC3)cc(C)c2c1)OCC	none
CC1=NN2C(=N)/C(=C\c3cc(C)n(-c4ccccc4)c3C)C(=O)N=C2S1	none
Cn1c(COc2ccc([N+](=O)[O-])cc2)nnc1SCC(=O)NCC1CCCO1 (configuration not stated)	none (no result: Hep lipid drop)
CCN(Cc1ccccc1)C(=O)c1cc(-c2ccc(OC)c(OC)c2)nc2ccccc12	RGS4 act -9.2
O=C(O)c1ccccc1N/N=C/c1cc(Br)cc(Br)c1O	MrgX1 antag -6.4
CCN(CC(=O)Nc1cc(Cl)ccc1C)C(=O)CCOc1ccccc1C	none
Cc1cc(C)cc(NC(=O)c2ccc(CNc3c(N4CCCC4)c(=O)c3=O)cc2)c1	none
CCCCC(CC)CN=C(N)NC(N)=NCCCCCCN=C(N)NC(N)=NCC(CC)CCCC (configuration not stated)	MrgX1 agonist 170 (no result: RGS4 act, Hep lipid drop, RGS4 inh)
Nc1ccc(S(=O)(=O)Nc2nc3ccccc3o2)cc1	none
